Format: in vivo, Sprague–Dawley rats
How it was run: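 Male Sprague–Dawley rats (210–240 g) were fed a control diet or control diet plus 2.5, 5 or 10% test fiber for 2 wk, then dosed orally with test material at 200 or 2,000 mg/kg (n = 5 per group). Tail-vein blood was drawn at 0–24 h. Plasma was spun at 4,000 × g and deproteinized with acetonitrile. LC-MS/MS used MRM with an amlodipine internal standard. Cmax and Tmax were read from the profiles.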

[1] = 10% NUTRIOSE in the diet, ginseng extract-treated rats

CC(C)=CCC[C@](C)(O[C@@H]1O[C@H](CO)[C@@H](O)[C@H](O)[C@H]1O)[C@H]1CC[C@]2(C)[C@@H]1[C@H](O)C[C@@H]1[C@@]3(C)CC[C@H](O[C@@H]4O[C@H](CO)[C@@H](O)[C@H](O)[C@H]4O[C@@H]4O[C@H](CO)[C@@H](O)[C@H](O)[C@H]4O)C(C)(C)[C@@H]3CC[C@]12C [ginsenoside Rd]
fold increase of AUC of ginsenoside Rd by NUTRIOSE [1]: 1.34 fold | fold increase of Cmax of ginsenoside Rd by NUTRIOSE [1]: 1.34 fold | time after administration at which ginsenoside Rd was detected in blood (ginsenoside Rb1-treated rats): 8 h | AUC of ginsenoside Rd, fold higher in ginseng extract-treated than in ginsenoside Rb1-treated rats (same oral dosage of ginsenoside Rb1 and ginseng extract): 13.5 fold

— article PMC4213839 (Journal of Ginseng Research, 2014)
